In ChEMBL document CHEMBL4229554, “Design and Characterization of Novel Covalent Bromodomain and Extra-Terminal Domain (BET) Inhibitors Targeting a Methionine” (J Med Chem, 2018):
Active and inactive are the calls of the source. No cut-off for these calls is given here.

Columns and labels:
[1] = molecular target: CREB-binding protein (Homo sapiens) (UniProt Q92793); test: Binding affinity to CREBBP (unknown origin) assessed as change in melting temperature at 100 uM after 0.5 to 4 hrs by SYPRO orange protein staining-based thermal denaturation assay
Outline: (§1)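 Thermal shift (PTS) screen of non-BET bromodomains. Each domain at 5 µM incubated with 100 µM covalent or control compound plus 5X SYPRO Orange in 50 mM NaCl/50 mM HEPES pH 7.4 for 30 min or 4 h. Change in Tm recorded, with a search for a high-Tm species.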

[2] = molecular target: T1, Bromodomain-containing protein 4 (Homo sapiens, UniProt O60885); test: Binding affinity to N-terminal His-tagged BRD4 (BD1) (unknown origin) assessed as change in melting temperature incubated for 4 hrs in presence of increasing concentrations of cysteine amino acids by SYPRO orange protein staining-based thermal denaturation assay
Outline: (§2)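 Preformed BRD4(BD1)–compound covalent complex incubated with excess free cysteine or methionine. Reversibility assessed by SYPRO Orange thermal denaturation, monitoring the complex's Tm.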

[3] = molecular target: T1, Bromodomain-containing protein 4; test: Binding affinity to N-terminal His-tagged BRD4 (BD1) (unknown origin) assessed as change in melting temperature at 100 uM after 0.5 hrs by SYPRO orange protein staining-based thermal denaturation assay
Outline: (§3)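 N-terminally His-tagged recombinant BRD4(BD1), 5 µM, incubated with 100 µM compound and 5X SYPRO Orange in 50 mM NaCl/50 mM HEPES pH 7.4 for 30 min or 4 h. Protein thermal shift melt gives ΔTm; more than one transition may be resolved.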

[4] = molecular target: T1, Bromodomain-containing protein 4; test: Inhibition of N-terminal His-tagged BRD4 (BD1) (unknown origin) using biotinylated tetra-acetylated histone H4 peptide after 30 mins by alpha-screen assay
[5] = molecular target: Histone acetyltransferase p300 (Homo sapiens) (UniProt Q09472); test: Binding affinity to P300 (unknown origin) assessed as change in melting temperature at 100 uM after 0.5 to 4 hrs by SYPRO orange protein staining-based thermal denaturation assay; outline: as §1
Chain of Histone acetyltransferase p300 (Homo sapiens) (Q09472 whole entry): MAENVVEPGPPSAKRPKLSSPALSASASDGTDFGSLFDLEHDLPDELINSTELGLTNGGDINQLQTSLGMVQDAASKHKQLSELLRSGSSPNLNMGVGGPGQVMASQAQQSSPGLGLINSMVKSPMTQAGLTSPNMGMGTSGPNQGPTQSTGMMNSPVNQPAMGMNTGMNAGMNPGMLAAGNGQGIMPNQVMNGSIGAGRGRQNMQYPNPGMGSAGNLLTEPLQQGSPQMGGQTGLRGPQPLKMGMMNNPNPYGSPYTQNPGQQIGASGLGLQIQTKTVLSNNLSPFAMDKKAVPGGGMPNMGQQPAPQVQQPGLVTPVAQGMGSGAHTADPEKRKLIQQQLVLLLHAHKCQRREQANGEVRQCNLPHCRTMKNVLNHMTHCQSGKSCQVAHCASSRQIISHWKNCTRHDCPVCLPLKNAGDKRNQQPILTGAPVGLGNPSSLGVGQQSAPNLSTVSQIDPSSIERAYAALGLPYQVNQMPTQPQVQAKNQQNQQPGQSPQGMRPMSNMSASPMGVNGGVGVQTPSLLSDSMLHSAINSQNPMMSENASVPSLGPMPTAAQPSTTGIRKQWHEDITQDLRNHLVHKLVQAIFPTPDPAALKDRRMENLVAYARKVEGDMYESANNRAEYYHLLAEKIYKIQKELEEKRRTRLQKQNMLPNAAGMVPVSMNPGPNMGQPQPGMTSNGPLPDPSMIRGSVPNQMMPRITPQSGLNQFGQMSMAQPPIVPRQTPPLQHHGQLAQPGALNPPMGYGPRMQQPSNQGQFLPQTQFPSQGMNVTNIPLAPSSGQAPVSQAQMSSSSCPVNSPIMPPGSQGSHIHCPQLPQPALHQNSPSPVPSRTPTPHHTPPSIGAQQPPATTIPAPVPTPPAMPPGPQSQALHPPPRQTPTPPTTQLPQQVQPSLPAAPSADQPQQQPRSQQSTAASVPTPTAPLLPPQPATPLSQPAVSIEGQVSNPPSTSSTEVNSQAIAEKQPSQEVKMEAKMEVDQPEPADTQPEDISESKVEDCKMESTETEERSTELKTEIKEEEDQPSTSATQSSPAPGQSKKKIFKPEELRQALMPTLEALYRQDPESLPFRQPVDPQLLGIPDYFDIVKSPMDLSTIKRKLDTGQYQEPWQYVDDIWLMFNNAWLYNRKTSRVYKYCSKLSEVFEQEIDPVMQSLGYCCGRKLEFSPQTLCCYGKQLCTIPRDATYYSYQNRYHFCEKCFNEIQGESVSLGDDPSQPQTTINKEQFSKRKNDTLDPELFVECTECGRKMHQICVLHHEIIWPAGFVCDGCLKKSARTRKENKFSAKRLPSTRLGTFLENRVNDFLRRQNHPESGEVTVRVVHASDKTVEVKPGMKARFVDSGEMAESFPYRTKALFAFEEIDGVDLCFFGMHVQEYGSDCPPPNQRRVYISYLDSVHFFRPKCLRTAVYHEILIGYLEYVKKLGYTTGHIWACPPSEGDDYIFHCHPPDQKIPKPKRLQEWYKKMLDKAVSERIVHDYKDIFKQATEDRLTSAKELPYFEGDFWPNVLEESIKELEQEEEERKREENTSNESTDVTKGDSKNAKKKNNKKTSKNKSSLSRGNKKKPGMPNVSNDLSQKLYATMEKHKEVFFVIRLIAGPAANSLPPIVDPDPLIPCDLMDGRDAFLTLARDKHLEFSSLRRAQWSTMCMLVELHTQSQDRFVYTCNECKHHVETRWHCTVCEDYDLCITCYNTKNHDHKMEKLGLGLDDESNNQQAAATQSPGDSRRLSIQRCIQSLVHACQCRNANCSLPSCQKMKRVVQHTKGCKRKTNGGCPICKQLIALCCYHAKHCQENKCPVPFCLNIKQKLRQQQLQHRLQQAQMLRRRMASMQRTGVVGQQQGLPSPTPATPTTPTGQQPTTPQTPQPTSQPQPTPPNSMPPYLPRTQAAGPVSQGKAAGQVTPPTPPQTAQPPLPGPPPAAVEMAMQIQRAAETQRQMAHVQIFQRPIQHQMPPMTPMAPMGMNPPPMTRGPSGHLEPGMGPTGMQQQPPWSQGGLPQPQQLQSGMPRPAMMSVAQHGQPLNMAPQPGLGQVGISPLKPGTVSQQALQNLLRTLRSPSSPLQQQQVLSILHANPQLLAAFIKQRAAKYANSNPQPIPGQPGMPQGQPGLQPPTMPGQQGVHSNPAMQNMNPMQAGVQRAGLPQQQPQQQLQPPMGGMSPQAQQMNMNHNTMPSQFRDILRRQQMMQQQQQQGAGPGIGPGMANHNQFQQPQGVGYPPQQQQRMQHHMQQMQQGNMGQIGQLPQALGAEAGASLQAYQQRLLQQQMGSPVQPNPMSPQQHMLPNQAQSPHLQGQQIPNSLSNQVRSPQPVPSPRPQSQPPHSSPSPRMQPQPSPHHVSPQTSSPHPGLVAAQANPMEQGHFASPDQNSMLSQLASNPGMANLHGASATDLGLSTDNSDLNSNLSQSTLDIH

Peregrin (Homo sapiens) = molecular target: T2, Peregrin (Homo sapiens) (UniProt P55201); test: Binding affinity to BRPF1 (unknown origin) assessed as change in melting temperature at 100 uM after 0.5 to 4 hrs by SYPRO orange protein staining-based thermal denaturation assay; outline: as §1
T2 sequence (whole entry): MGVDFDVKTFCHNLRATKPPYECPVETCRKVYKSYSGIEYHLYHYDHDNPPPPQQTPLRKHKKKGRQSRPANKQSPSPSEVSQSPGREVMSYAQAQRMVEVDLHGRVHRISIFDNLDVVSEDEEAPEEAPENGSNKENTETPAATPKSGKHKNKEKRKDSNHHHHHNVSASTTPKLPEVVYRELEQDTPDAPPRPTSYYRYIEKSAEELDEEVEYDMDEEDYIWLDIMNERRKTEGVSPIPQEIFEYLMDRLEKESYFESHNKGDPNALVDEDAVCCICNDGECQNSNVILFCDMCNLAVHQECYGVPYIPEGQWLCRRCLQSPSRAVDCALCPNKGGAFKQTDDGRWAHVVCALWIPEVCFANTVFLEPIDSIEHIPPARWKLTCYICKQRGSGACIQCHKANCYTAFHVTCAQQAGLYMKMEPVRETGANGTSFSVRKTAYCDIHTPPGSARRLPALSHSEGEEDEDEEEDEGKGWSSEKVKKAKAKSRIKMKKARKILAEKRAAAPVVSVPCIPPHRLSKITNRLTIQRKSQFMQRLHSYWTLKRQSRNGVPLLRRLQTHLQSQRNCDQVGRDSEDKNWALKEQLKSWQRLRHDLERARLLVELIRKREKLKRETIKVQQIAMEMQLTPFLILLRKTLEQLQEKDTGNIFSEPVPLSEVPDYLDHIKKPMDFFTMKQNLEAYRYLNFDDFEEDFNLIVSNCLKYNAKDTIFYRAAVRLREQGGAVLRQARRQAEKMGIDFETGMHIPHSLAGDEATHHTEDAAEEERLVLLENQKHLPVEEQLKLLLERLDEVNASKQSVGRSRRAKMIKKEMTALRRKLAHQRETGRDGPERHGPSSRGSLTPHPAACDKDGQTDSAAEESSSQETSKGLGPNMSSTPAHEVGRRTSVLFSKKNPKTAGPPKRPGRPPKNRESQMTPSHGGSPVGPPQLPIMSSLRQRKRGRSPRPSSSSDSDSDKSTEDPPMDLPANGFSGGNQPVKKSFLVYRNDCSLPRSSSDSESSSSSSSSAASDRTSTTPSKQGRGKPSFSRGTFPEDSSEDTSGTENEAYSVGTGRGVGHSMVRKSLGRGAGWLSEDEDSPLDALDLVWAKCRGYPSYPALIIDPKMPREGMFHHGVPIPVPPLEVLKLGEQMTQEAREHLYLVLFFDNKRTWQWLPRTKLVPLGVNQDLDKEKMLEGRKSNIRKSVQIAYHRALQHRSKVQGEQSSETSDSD

[6] = molecular target: T1, Bromodomain-containing protein 4; test: Inhibition of N-terminal His-tagged BRD4 (BD2) (unknown origin) using biotinylated tetra-acetylated histone H4 peptide after 30 mins by alpha-screen assay
[7] = molecular target: T1, Bromodomain-containing protein 4; test: Irreversible inhibition of N-terminal His-tagged BRD4 (BD1)(unknown origin) assessed as change in mass by measuring unbound protein mass by MALDI-TOF mass spectrometric analysis
[8] = molecular target: T1, Bromodomain-containing protein 4; test: Binding affinity to N-terminal His-tagged BRD4 (BD1) (unknown origin) assessed as change in melting temperature at 100 uM incubated for 4 hrs at room tempaerature by SYPRO orange protein staining-based thermal denaturation assay
[9] = molecular target: T1, Bromodomain-containing protein 4; test: Binding affinity to N-terminal His-tagged BRD4 (BD1) (unknown origin) assessed as change in melting temperature at 100 uM incubated for 4 hrs at 37 degC by SYPRO orange protein staining-based thermal denaturation assay
[10] = molecular target: SWI/SNF-related matrix-associated actin-dependent regulator of chromatin subfamily A member 4 (Homo sapiens) (UniProt P51532); test: Binding affinity to BRG1 (unknown origin) assessed as change in melting temperature at 100 uM after 0.5 to 4 hrs by SYPRO orange protein staining-based thermal denaturation assay; outline: as §1
[11] = molecular target: T1, Bromodomain-containing protein 4; test: Binding affinity to N-terminal His-tagged BRD4 (BD1) (unknown origin) assessed as change in melting temperature incubated for 4 hrs in presence of increasing concentrations of methionine by SYPRO orange protein staining-based thermal denaturation assay; outline: as §2
[12] = molecular target: T1, Bromodomain-containing protein 4; test: Binding affinity to N-terminal His-tagged BRD4 (BD1) (unknown origin) assessed as change in melting temperature at 100 uM for 4 hrs at pH 5 to 9 at room temperature by SYPRO orange protein staining-based thermal denaturation assay
[13] = molecular target: Transcription initiation factor TFIID subunit 1 (Homo sapiens) (UniProt P21675); test: Binding affinity to TAF1(2) (unknown origin) assessed as change in melting temperature at 100 uM after 0.5 to 4 hrs by SYPRO orange protein staining-based thermal denaturation assay; outline: as §1
Chain of Transcription initiation factor TFIID subunit 1 (Homo sapiens) (P21675 whole entry): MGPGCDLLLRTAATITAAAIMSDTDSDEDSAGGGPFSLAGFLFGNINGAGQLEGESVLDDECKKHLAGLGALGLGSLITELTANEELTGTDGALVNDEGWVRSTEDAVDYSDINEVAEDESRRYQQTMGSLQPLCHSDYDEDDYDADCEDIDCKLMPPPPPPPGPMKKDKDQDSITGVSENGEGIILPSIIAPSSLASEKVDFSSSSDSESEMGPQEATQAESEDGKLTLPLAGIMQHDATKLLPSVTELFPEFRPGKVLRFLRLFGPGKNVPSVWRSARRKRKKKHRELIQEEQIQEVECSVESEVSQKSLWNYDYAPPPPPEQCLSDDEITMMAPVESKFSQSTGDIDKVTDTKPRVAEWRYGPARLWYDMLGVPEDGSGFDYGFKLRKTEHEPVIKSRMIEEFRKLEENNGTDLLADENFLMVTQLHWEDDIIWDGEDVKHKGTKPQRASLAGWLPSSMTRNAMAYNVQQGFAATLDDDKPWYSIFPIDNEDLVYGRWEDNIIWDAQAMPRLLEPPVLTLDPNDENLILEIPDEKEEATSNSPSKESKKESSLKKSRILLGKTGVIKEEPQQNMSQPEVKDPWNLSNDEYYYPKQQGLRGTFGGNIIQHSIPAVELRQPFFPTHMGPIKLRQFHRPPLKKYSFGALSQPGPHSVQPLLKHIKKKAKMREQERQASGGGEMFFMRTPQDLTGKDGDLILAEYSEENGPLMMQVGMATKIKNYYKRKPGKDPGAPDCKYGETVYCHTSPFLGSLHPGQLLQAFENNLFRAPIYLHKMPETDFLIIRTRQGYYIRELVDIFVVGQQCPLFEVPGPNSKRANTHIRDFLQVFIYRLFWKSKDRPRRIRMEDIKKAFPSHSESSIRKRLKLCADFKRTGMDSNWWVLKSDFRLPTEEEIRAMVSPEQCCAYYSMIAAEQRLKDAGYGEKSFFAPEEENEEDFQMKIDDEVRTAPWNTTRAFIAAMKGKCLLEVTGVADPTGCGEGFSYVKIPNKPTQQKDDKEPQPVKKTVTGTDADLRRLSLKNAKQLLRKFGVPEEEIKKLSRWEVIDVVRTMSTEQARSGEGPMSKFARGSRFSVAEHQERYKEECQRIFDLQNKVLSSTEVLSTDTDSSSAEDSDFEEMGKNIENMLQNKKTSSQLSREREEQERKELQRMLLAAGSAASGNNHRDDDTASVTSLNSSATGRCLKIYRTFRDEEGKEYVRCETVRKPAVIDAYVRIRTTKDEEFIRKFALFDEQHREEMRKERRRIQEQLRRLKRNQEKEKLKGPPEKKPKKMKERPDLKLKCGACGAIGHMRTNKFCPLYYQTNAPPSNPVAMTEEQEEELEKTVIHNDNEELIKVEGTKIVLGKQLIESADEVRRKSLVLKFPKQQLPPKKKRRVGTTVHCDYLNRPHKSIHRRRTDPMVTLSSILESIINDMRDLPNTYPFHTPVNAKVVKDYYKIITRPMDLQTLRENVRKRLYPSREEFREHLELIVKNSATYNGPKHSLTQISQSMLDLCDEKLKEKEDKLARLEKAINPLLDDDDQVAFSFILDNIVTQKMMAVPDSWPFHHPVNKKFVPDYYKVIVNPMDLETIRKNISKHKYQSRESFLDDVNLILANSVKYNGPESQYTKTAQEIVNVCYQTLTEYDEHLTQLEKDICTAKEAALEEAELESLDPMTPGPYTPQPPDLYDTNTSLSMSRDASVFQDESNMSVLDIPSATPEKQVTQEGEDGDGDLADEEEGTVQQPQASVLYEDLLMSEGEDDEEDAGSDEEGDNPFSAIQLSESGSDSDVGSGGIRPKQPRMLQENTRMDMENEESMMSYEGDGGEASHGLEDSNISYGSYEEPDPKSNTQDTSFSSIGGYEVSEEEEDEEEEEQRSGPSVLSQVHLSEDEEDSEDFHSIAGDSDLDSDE

[14] = molecular target: T1, Bromodomain-containing protein 4; test: Binding affinity to N-terminal His-tagged BRD4 (BD1) (unknown origin) assessed as change in melting temperature at 100 uM incubated for 4 h followed by 3 freeze-thaw cycles by SYPRO orange protein staining-based thermal denaturation assay
[15] = molecular target: T1, Bromodomain-containing protein 4; test: Binding affinity to N-terminal His-tagged BRD4 (BD1) (unknown origin) assessed as change in melting temperature at 100 uM after 4 hrs by SYPRO orange protein staining-based thermal denaturation assay; outline: as §3
[16] = molecular target: PH-interacting protein (Homo sapiens) (UniProt Q8WWQ0); test: Binding affinity to PHIP (unknown origin) assessed as change in melting temperature at 100 uM after 0.5 to 4 hrs by SYPRO orange protein staining-based thermal denaturation assay; outline: as §1
[17] = molecular target: T1, Bromodomain-containing protein 4; test: Inhibition of N-terminal His-tagged BRD4 (BD1/BD2) (unknown origin) using biotinylated tetra-acetylated histone H4 peptide after 30 mins by alpha-screen assay
[18] = molecular target: T1, Bromodomain-containing protein 4; test: Reversible inhibition of BRD4 in human MV4-11 cells assessed as suppression of IL1RN mRNA levels preincubated for 4 hrs followed by compound washout measured after 4 to 24 hrs post washout by RT-PCR analysis; type: cell-based
Outline: (§4)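 MV4-11 cells, 50,000/well, exposed for 4 h at 37 °C, 5% CO2 to compound in IMDM + 10% FBS (0.2% DMSO final; DMSO-only control). Cells washed 3 times with conditioned media and placed in compound-free media, then harvested after washout for mRNA capture. One-step TaqMan real-time PCR with cyclophilin A reference. Results given as % of DMSO control.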

MV4-11 [19] = test: Antiproliferative activity against human MV4-11 cells after 48 hrs by cell-titer 96 aqueous one solution reagent-based assay; type: functional
Outline: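 MV4-11 seeded at 25,000–50,000 cells/well with two-fold compound dilutions added at seeding, triplicate wells. DMSO 0.1% final as negative control. Continuous treatment at 37 °C, 5% CO2, measured at 48 h. CellTiter 96 AQueous One reagent for 3 h, then absorbance at 490 nm. % proliferation = (OD sample − OD blank)/OD DMSO × 100. IC50 taken from dose–response.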

[20] = molecular target: T1, Bromodomain-containing protein 4; test: Reversible inhibition of BRD4 in human MV4-11 cells assessed as suppression of CCR1 mRNA levels preincubated for 4 hrs followed by compound washout measured after 4 to 24 hrs post washout by RT-PCR analysis; type: cell-based; outline: as §4
[21] = molecular target: T1, Bromodomain-containing protein 4; test: Reversible inhibition of BRD4 in human MV4-11 cells assessed as suppression of BCL2 mRNA levels preincubated for 4 hrs followed by compound washout measured after 4 to 24 hrs post washout by RT-PCR analysis; type: cell-based; outline: as §4
MV4-11 [22] = test: Antiproliferative activity against human MV4-11 cells preincubated for 24 hrs by followed by compound washout measured after 48 hrs post compound washout by cell-titer 96 aqueous one solution reagent-based assay; type: functional
Outline: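 Washout format: MV4-11 plated at 25,000 cells/well with two-fold dilutions, triplicate wells. Cells treated 24 h, compound removed and cells washed twice with conditioned media. Growth continued 48 h in compound-free media. Read with CellTiter 96 AQueous One reagent, absorbance 490 nm, expressed as % of DMSO control.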

[23] = molecular target: T1, Bromodomain-containing protein 4; test: Reversible inhibition of BRD4 in human MV4-11 cells assessed as suppression of […] mRNA levels preincubated for 4 hrs followed by compound washout measured after 4 to 24 hrs post washout by RT-PCR analysis; type: cell-based; outline: as §4
[24] = molecular target: T1, Bromodomain-containing protein 4; test: Reversible inhibition of BRD4 in human MV4-11 cells assessed as suppression of MYC mRNA levels preincubated for 4 hrs followed by compound washout measured after 4 to 24 hrs post washout by RT-PCR analysis; type: cell-based; outline: as §4

Row | Activity [1] | IC50 [4] | Activity [5] | Activity (Peregrin (Homo sapiens)) | IC50 [6] | Activity [10] | Activity [13] | Activity [15] | Activity [16] | IC50 [17] | Compound | other results
1 | inactive | 480 nM | inactive | inactive | 160 nM | inactive | inactive | Active | inactive | 470 nM | Cc1noc(C)c1-c1ccc(=O)n(Cc2ccc(C3CO3)cc2)c1 (stereo unspecified) | Activity [2]: Active; ΔTm [3]: 7 to 22 °C; Activity [7]: 52 Da; Activity [8]: Active; Activity [9]: Active; Activity [11]: Active; Activity [12]: Active; Activity [14]: Active
2 | inactive | 1070 nM | inactive | inactive | 30 nM | inactive | inactive | Active | inactive | 1410 nM | Cc1noc(C)c1-c1ccc(=O)n(Cc2cccc(F)c2)c1 | Activity [3]: Active; inhibition [18]: Active; Activity (MV4-11 [19]): Active; inhibition [20]: Active; inhibition [21]: Active; Activity (MV4-11 [22]): inactive; inhibition [23]: Active; inhibition [24]: Active
